Assay results gathered from unrelated publications.
Target: Serine/threonine-protein kinase Nek4 (NEK4, Homo sapiens, UniProt P51957)

Structure (SMILES)	read-out	technique	tested at	remaining binding [%]
Cn1nc(C(=O)NCc2ccc(C(=O)O)cc2)cc1-c1ccc2[nH]ccc2c1	cell-free assay	competition with immobilised ligand	0.1 µM	84
CC1CCCN1c1nccc(-c2cnn3ncccc23)n1 (stereo not drawn)	binding		1 µM	100
Cn1nc(C(F)(F)F)cc1-c1cnc(N2CCc3cc(S(=O)(=O)Nc4c(F)cc(Cl)cc4F)cc(N4CCCC4=O)c32)nc1	cell-free assay	competition with immobilised ligand	1 µM	72
O=C(Nc1c[nH]nc1C(=O)NC1CCNCC1)c1cc(F)cc(F)c1	binding	competition with immobilised ligand	1 µM	91
Cc1cnc(Nc2ccc(C(=O)N3CCC(N4CCCC4)CC3)cc2)nc1-c1cc2ccccc2s1	binding	competition with immobilised ligand	1 µM	59
N[C@H]1CCN(c2nccc(-c3cnn4ncccc34)n2)C1	binding		1 µM	100
Nc1ncc2c(n1)-c1c([nH]c3ccc(C#CC4CC4)cc13)CCCC2	binding	competition with immobilised ligand	1 µM	84
C[C@@H]1CCN(c2nccc(-c3cnn4ncccc34)n2)C1	binding		1 µM	83
CCC(=O)N[C@H]1CC[C@@H](C(=O)N(C)c2ccc(-c3nc4ccccc4o3)cc2)C1	cell-free assay	competition with immobilised ligand	1 µM	99
CN(C)c1nccc(-c2cnn3ncccc23)n1	binding		1 µM	98
C[C@@H](c1ccc(-n2cnc3c(N)ncnc32)cc1)N1CCc2nn(C)c(Cc3ccccc3)c2C1=O	binding	competition with immobilised ligand	0.1 µM	82
c1cnn2ncc(-c3ccnc(N4CCC45COC5)n3)c2c1	binding		1 µM	68
CC(=O)C1=C(C)N(c2cccc(C(F)(F)F)c2)C(=O)N[C@@H]1c1ccc(C#N)nc1	cell-free assay	competition with immobilised ligand	1 µM	93.9
O=C(NCCCN1CCOCC1)c1ccc(Nc2ncc(Cl)c(-c3ccc(Cl)s3)n2)cc1	binding	competition with immobilised ligand	1 µM	40
CN(c1ccnc(CNc2nc(Nc3ccc4c(c3)CC(=O)N4)ncc2C(F)(F)F)n1)S(C)(=O)=O	cell-free assay	competition with immobilised ligand	1 µM	84
CNC(=O)[C@@H]1CC[C@@H](n2c(-c3ccc4cnccc4c3)nc3ccc(C(=O)NCc4cccc(C(N)=O)c4)cc32)C1	binding	competition with immobilised ligand	1 µM	100
CCN1CCN(Cc2ccc(C(=O)Nc3ccc(C)c(Oc4ccc5c(c4)CC(=O)N5)c3)cc2C(F)(F)F)CC1	binding	competition with immobilised ligand	1 µM	100
O=C(c1ccc(Nc2nccc(-c3cc4ccccc4s3)n2)cc1)N1CCC(N2CCCC2)CC1	binding	competition with immobilised ligand	1 µM	100
COc1ccnn2ncc(-c3ccnc(N(C)C)n3)c12	binding		1 µM	86
CCCCN(CCCC)C(=O)CN1C[C@@H](c2cc(OC)c3c(c2)OCO3)[C@H](C(=O)O)[C@H]1CC(C)(C)CCC	cell-free assay	competition with immobilised ligand	1 µM	93.9
COc1cnc(Nc2cccc(S(N)(=O)=O)c2)nc1N1CCN(c2ccccc2)CC1	binding	competition with immobilised ligand	1 µM	95
